We go through four compounds from publication PMC3504124 (Journal of the American Chemical Society, 2012).

Bounds are passed on as bounds.

In assay [1] the target is T1, SETD2 (Homo sapiens, UniProt Q9BYW2).
T1 sequence (Q9BYW2 1347-1711): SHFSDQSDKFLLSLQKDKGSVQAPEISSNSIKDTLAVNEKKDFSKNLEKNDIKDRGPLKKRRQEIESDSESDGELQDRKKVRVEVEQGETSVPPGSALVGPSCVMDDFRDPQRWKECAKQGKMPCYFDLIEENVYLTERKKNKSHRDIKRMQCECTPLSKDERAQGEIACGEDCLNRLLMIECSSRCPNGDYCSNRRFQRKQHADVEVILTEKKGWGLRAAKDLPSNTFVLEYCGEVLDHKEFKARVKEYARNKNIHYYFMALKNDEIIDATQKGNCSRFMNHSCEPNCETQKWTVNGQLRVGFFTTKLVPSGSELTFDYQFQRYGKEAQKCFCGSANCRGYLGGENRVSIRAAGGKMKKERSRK
The assay is described as follows: Filter-paper methylation assay with [3H-Me]-SAM, IC50 against SETD2. In kind it is biochemical. The note with it: for preference to SETD2 over other examined methyltransferases: panel of 15 human methyltransferases. The gist of the method:
(§1)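 Radiometric filter-paper assay: the methyl group from [3H-Me]-SAM is transferred to a peptide substrate, the peptide is captured by filter binding, and radioactivity is counted by scintillation. For SETD2, both SAM and peptide were below their Km. IC50 was obtained by fitting percent inhibition against inhibitor concentration.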

In a further assay the test system is SUV39H2. The assay is described as follows: Filter-paper methylation assay, potency against SUV39H2. In kind it is biochemical, human. The gist of the method: as §1
The target in a further assay is T2, SET7/9 (Homo sapiens, UniProt Q8WTS6).
T2 sequence (Q8WTS6 1-366): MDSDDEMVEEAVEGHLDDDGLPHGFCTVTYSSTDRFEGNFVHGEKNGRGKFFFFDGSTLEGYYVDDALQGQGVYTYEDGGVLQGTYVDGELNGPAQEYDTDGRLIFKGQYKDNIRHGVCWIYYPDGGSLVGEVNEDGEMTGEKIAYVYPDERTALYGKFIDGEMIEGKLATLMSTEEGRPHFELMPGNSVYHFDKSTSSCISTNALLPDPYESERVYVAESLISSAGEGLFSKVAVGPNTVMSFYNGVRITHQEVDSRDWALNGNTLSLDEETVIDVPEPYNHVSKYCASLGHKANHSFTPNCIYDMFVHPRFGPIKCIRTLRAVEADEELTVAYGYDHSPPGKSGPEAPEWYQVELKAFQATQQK
The assay is described as follows: Filter-paper methylation assay, IC50 against SET7/9. In kind it is biochemical. The gist of the method:
as §1

The target of the next assay is PRMT1 (Homo sapiens, UniProt Q99873). The assay is described as follows: Filter-paper methylation assay, IC50 against PRMT1. In kind it is biochemical. The settings on record: read-out: IC50 for PRMT1. The gist of the method:
as §1

In a further assay the target is T3, CARM1 (Homo sapiens, UniProt Q86X55).
T3 sequence (Q86X55 19-608): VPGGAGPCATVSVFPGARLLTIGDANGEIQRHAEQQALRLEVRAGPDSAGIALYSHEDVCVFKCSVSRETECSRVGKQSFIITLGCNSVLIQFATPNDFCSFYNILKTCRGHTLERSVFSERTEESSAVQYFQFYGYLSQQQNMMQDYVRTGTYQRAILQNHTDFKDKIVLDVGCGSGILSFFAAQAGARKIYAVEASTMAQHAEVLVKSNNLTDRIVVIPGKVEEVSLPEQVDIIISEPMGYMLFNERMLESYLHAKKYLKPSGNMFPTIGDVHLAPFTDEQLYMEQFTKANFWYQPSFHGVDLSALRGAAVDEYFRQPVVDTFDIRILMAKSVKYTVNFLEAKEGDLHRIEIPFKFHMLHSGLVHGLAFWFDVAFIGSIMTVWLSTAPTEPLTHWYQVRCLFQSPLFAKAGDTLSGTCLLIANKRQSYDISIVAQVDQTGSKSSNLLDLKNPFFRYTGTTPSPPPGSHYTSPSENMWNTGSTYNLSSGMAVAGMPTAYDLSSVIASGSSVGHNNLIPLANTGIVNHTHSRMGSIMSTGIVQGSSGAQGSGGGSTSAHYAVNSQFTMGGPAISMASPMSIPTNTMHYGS
The assay is described as follows: Filter-paper methylation assay, IC50 against CARM1. In kind it is biochemical. The note with it: read-out: IC50 for CARM1.

The next assay addresses T4, GLP (Homo sapiens, UniProt Q9H9B1).
T4 sequence (Q9H9B1 982-1266): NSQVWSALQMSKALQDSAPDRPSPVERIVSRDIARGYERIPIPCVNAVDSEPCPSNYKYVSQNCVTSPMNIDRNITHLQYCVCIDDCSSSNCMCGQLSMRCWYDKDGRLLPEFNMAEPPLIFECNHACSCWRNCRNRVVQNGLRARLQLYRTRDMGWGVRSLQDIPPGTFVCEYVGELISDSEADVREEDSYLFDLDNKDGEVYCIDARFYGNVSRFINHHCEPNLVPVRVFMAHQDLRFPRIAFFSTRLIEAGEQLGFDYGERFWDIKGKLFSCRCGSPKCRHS
The assay is described as follows: Filter-paper methylation assay, IC50 against GLP. The note with it: read-out: IC50 for GLP. In kind it is biochemical. The gist of the method: as §1

Another assay concerns the target T5, SET8 (Homo sapiens, UniProt Q9NQR1).
T5 sequence (Q9NQR1 232-393 limits assumed): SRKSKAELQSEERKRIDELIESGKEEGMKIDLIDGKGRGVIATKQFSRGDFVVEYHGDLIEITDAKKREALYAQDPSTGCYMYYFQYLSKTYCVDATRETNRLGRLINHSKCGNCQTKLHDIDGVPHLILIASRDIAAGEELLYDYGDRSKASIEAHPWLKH
The assay is described as follows: Filter-paper methylation assay, IC50 against SET8. In kind it is biochemical. The settings on record: read-out: IC50 for SET8. The gist of the method:
as §1

Assay [2] deals with T1, SETD2. The assay is described as follows: Kinetics analysis of SETD2-catalyzed methylation. In kind it is biochemical.
The target of a further assay is T6, G9a (Homo sapiens, UniProt Q96KQ7).
T6 sequence (Q96KQ7 913-1193): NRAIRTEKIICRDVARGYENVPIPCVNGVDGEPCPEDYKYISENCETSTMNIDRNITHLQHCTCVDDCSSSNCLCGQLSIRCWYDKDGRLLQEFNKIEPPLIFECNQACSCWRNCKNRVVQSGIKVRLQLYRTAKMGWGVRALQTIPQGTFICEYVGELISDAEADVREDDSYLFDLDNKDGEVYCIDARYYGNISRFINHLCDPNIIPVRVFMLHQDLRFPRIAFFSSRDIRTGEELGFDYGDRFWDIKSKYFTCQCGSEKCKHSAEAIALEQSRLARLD
The assay is described as follows: Filter-paper methylation assay, IC50 against G9a. In kind it is biochemical. The note with it: read-out: IC50 for G9a.

In a further assay the test system is DOT1L. The settings on record: read-out: in vitro IC50 on DOT1L; cited from earlier work.

Chain of PRMT1 (Q99873 10-352 isoform Q99873-3): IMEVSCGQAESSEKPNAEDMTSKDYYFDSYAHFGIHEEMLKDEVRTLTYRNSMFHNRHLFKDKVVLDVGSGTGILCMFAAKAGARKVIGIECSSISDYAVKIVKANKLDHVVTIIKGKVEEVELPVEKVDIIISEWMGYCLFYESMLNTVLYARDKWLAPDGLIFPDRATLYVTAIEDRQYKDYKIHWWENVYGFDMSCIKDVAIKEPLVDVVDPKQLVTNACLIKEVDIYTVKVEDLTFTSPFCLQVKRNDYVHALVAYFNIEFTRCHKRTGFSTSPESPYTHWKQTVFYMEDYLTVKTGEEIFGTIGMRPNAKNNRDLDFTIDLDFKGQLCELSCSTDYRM

As for `Nc1ncnc2c1ncn2[C@@H]1O[C@H](C[C@H](CC[C@H](N)C(=O)O)NCc2ccccc2)[C@@H](O)[C@H]1O` [3d, N-benzyl sinefungin], on SETD2 [1] (fold higher potency), the “potency against SETD2 relative to sinefungin 2, 3a and 3b” value is “more than 10 fold”. The “preference to SETD2 over other examined methyltransferases” value at SETD2 [1] is 10~100 fold. In addition, in the assay on SUV39H2, the “drop in potency from 3c to 3d on SUV39H2” value is listed as 10~50 fold. For the same compound, the “drop in potency from 3c to 3d on SET7/9” value on SET7/9 is 10~50 fold.
Consider `CCCNC(CCC(N)C(=O)O)C[C@H]1O[C@@H](n2cnc3c(N)ncnc32)[C@H](O)[C@@H]1O` (stereo partly shown) [3c, N-propyl sinefungin], for which, on SETD2 [1], the “preference to SETD2 over other examined methyltransferases” value is 2~200 fold. Further, the IC50 was 9500 ± 400 nM at PRMT1; 2960 ± 300 nM at CARM1; more than 100000 nM on GLP; more than 100000 nM at SET8; 600 nM at SETD2 [2] (read-out: calculated IC50 against SETD2, calculated from kinetic constants); more than 100000 nM at G9a. Also, on SET7/9 (read-out: IC50 for SET7/9), the IC50 worked out at 2200 ± 400 nM. In addition, the “enhancement of Kd by presence of SETD2's substrate” value at SETD2 [2] was 8 fold. Also, the β at SETD2 [2] (factor by which binding of inhibitor or substrate affects binding of the other) came to 0.12 ± 0.01. Moreover, the Kd on SETD2 [2] (read-out: βKd to bind SETD2, presence of substrate) is 43 ± 4 nM. At SETD2 [2] (varied inhibitor, fixed SAM (0.8 μM)), the “mechanism of inhibition versus peptide substrate” value is on record as “noncompetitive”. For the same compound, on SETD2 [2] (varied inhibitor, fixed substrate (4 μM)), the “mechanism of inhibition versus SAM cofactor” value was “competitive”.
With `C[S+](CC[C@H](N)C(=O)[O-])C[C@H]1O[C@@H](n2cnc3c(N)ncnc32)[C@H](O)[C@@H]1O` (stereo partly shown) [SAM, S-adenosylmethionine, reference compound], at SETD2 [2] (read-out: Km,SAM of SETD2, absence of Pr-SNF), the Km (commonly the substrate concentration at which the rate is half of its maximum) was determined as 1.21 ± 0.05 µM.
As for `CC(C)N(CCCNC(=O)Nc1ccc(C(C)(C)C)cc1)C[C@H]1O[C@@H](n2ccc3c(N)ncnc32)[C@H](O)[C@@H]1O` [EPZ004777], the IC50 in the assay on DOT1L is […].
